From PubChem BioAssay
NPY-Y2 antag: blocks the human neuropeptide Y Y2 receptor | NPY-Y2 expressing cells, antagonist mode | inhibition, % at 2.7 µM | 140,000 tested, 0.99% active
NPY-Y2 PAM-ag: human NPY-Y2 potentiation or agonism, primary screen | cells expressing NPY-Y2, potentiator/agonist read-out | 220,000 tested, 0.45% active | activation, % at 3.6 µM | P49146; in the data active = activation above about 27%;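 note: cells stimulated with NPY near EC25 plus isoproterenol at EC100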
NPY1 pot ag: potentiators or agonists of human neuropeptide Y receptor Y1. 220,000 tested, 0.37% active. P25929. activation, % at 3.6 µM. NPY-Y1 expressing cells, potentiator/agonist activation; in the data active = activation above about 33%, passing the limit was not always enough;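 note: cells stimulated with NPY at EC10 then isoproterenol at EC100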
Target sequence (P25929 whole entry, looked up): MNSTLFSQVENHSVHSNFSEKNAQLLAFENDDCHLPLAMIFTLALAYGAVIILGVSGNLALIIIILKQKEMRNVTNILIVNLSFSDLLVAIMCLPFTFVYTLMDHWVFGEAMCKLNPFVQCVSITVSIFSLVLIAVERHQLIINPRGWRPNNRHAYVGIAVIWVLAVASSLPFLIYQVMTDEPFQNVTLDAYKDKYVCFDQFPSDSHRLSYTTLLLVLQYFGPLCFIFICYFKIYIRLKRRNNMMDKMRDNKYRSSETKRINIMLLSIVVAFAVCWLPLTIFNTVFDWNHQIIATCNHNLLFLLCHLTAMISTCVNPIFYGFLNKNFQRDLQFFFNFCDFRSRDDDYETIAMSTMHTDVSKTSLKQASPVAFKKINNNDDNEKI
NPY-Y1 antag: NPY-Y1 (human) receptor antagonism; P25929; HEK293-CNG Y1 cells, membrane potential fluorescence; NPY at EC95, then isoproterenol; inhibition, % at 3.6 µM; 200,000 tested, 1% active;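 active = inhibition above the campaign mean inhibition of all tested compounds plus 3 SD, cut at about 20% in these data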
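Test system – HEK293 Y1/CNG channel cell line · Also added – NPY agonist 25 nM, then isoproterenol 1 µM plus Ro 20-1724 25 µM · Compound dosing – one concentration, 3.6 µM, in 0.4% DMSO · Schedule – compound incubation 1 h at room temperature, readout 45 min post-stimulation · Technique – fluorescence, membrane potential probe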
NPY-Y1 ant conf: confirmation of human neuropeptide Y receptor Y1 antagonists; shares compounds with NPY-Y1 antag; HEK293-CNG NPY-Y1, membrane potential fluorescence, cAMP; NPY challenge against isoproterenol-raised cAMP; inhibition, % at 3.6 µM; 1,200 tested, 21% active; in the data active = inhibition above about 20%
NPY-Y2 antag ct: counter-screen for NPY-Y1 antagonists: human NPY-Y2 antagonism | shares compounds with NPY-Y1 antag | HEK293 NPY-Y2 CNG membrane potential fluorescence; cells given NPY, then isoproterenol | inhibition, % at 3.6 µM | 1,200 tested, 28% active | AID 1255
Hits are given with their value. Rows were chosen to be rich in hits. Some 1.8% of all compounds tested hit in one or more screens of this group. Cut-off read from the data, not from the text of the source, unless noted: active = inhibition above about 17%; inactive = the rest.

Results for O=C(NCCCn1ccnc1)/C(=C\c1cccs1)NC(=O)c1ccco1 ?
NPY-Y2 antag: inactive; NPY-Y2 PAM-ag: inactive; NPY1 pot ag: inactive; NPY-Y1 antag: inactive

What do the screens show for `Cc1ccc(C(=O)NC(=S)Nc2ccc(CN3CCCCC3)cc2)c(C)c1`?
NPY-Y2 PAM-ag: inactive; NPY1 pot ag: inactive; NPY-Y1 antag: 24.2; NPY-Y1 ant conf: inactive; NPY-Y2 antag ct: 26.9

How did OC(COc1ccc(CNCCc2ccc(C(F)(F)F)cc2)cc1)CN1CCCCC1 (stereo not given) do in these assays?
NPY-Y2 PAM-ag: inactive; NPY1 pot ag: inactive; NPY-Y1 antag: 25; NPY-Y1 ant conf: inactive; NPY-Y2 antag ct: 18

Results for CC(=O)Nc1cccc(-n2nnc(SCC(=O)N(C)c3ccccc3)n2)c1 ?
NPY-Y2 PAM-ag: inactive; NPY1 pot ag: inactive

Results for COc1ccccc1NC(=O)Cc1noc(CSc2cc(C)c3ccccc3n2)n1 ?
NPY-Y2 antag: inactive; NPY-Y2 PAM-ag: inactive; NPY1 pot ag: inactive; NPY-Y1 antag: 20.1; NPY-Y1 ant conf: inactive; NPY-Y2 antag ct: inactive

Results for CCN(CC)C(=O)/C(=C\c1ccc(Br)cc1)NC(=O)c1ccccc1OC ?
NPY-Y2 antag: inactive; NPY-Y2 PAM-ag: inactive; NPY1 pot ag: inactive; NPY-Y1 antag: 23; NPY-Y1 ant conf: inactive; NPY-Y2 antag ct: inactive

Results for O=S(=O)(c1cnc(Cl)c(Cl)c1)N1CCCc2ccccc21 ?
NPY-Y2 antag: inactive; NPY-Y2 PAM-ag: inactive; NPY1 pot ag: inactive; NPY-Y1 antag: inactive

Results for C=C(C)CSc1nnc(-c2cccc(S(=O)(=O)N(C)C)c2)n1-c1cc(OC)ccc1OC ?
NPY-Y2 antag: inactive; NPY-Y2 PAM-ag: inactive; NPY1 pot ag: inactive; NPY-Y1 antag: 26.4; NPY-Y1 ant conf: inactive; NPY-Y2 antag ct: inactive

How did CCOC(=O)c1cc2c(=O)n3ccccc3nc2n(CCCOC)c1=NC(=O)c1ccncc1 do in these assays?
NPY-Y2 PAM-ag: inactive; NPY1 pot ag: inactive; NPY-Y1 antag: inactive

How did COc1cc2c(cc1OC)-c1cc(Nc3ccc4c(c3)OCCO4)nc(=O)n1CC2 do in these assays?
NPY-Y2 antag: inactive; NPY-Y2 PAM-ag: inactive; NPY1 pot ag: inactive; NPY-Y1 antag: inactive

How did CCOC(=O)C1(CCc2ccccc2)CCN(Cc2c(O)cccc2OC)CC1 do in these assays?
NPY-Y2 PAM-ag: inactive; NPY1 pot ag: inactive; NPY-Y1 antag: 33; NPY-Y1 ant conf: 27; NPY-Y2 antag ct: 25

Results for Clc1cccc(Cl)c1CSc1nnc(/C=C/c2ccccc2)o1 ?
NPY-Y2 antag: inactive; NPY-Y2 PAM-ag: inactive; NPY1 pot ag: inactive; NPY-Y1 antag: 23; NPY-Y1 ant conf: inactive; NPY-Y2 antag ct: inactive

How did Cc1nn(C)c(C(=O)Nc2ccc(Cn3cccn3)cc2)c1[N+](=O)[O-] do in these assays?
NPY-Y2 antag: inactive; NPY-Y2 PAM-ag: inactive; NPY1 pot ag: inactive; NPY-Y1 antag: 25; NPY-Y1 ant conf: inactive; NPY-Y2 antag ct: inactive

What do the screens show for `Cc1ccc(C(C(=O)Nc2ccc3c(c2)OCO3)N(C)C(=O)Cc2c[nH]c3ccccc23)cc1` (stereo not given)?
NPY-Y2 antag: inactive; NPY-Y2 PAM-ag: inactive; NPY1 pot ag: inactive; NPY-Y1 antag: 35; NPY-Y1 ant conf: inactive; NPY-Y2 antag ct: inactive

What do the screens show for `COc1ccc2c(c1OC)C(=O)N1N=C(c3ccc(-c4ccccc4)cc3)CC21` (stereo not given)?
NPY-Y2 PAM-ag: inactive; NPY1 pot ag: inactive; NPY-Y1 antag: inactive

What do the screens show for `CC1CCCN(CCCOc2ccccc2-c2ccccc2)C1` (stereo not given)?
NPY-Y2 PAM-ag: inactive; NPY1 pot ag: inactive; NPY-Y1 antag: 25; NPY-Y1 ant conf: inactive; NPY-Y2 antag ct: inactive

What do the screens show for `CCCCCCCC[n+]1cccc2c3ccccc3ccc21`?
NPY-Y2 PAM-ag: inactive; NPY1 pot ag: inactive; NPY-Y1 antag: 51; NPY-Y1 ant conf: 43; NPY-Y2 antag ct: 26

How did O=C(Nc1ccccc1)c1ccc(S(=O)(=O)NCc2ccco2)cc1 do in these assays?
NPY-Y2 antag: inactive; NPY-Y2 PAM-ag: inactive; NPY1 pot ag: inactive; NPY-Y1 antag: inactive

How did COC(=O)c1ccc(OCC2c3cc(OC)c(OC)cc3CCN2C(C)=O)cc1 (stereo not given) do in these assays?
NPY-Y2 PAM-ag: inactive; NPY1 pot ag: inactive; NPY-Y1 antag: inactive
